Test results reported in ChEMBL document CHEMBL3352286, “Submonomer synthesis of azapeptide ligands of the Insulin Receptor Tyrosine Kinase domain” (Bioorg Med Chem Lett, 2014).
Starred links: 1 amine or outer side, 2 acyl side, 3 side chain; linkers in the order of their positions; H or OH if unused. Non-standard residues stand in square brackets, D forms with d. Residues, ends and D or L forms follow the SMILES beside them. azaTyr = O=C(N(Cc1ccc(O)cc1)N[*:1])[*:2]; X1 = O=C(N(Cc1ccc(O)c(O)c1)N[*:1])[*:2]; azaPhe = O=C(N(Cc1ccccc1)N[*:1])[*:2]; X3 = CC[C@H](C)N(N[*:1])C(=O)[*:2]; X2 = O=C(O)CCN(N[*:1])C(=O)[*:2]; AzaAla = CN(N[*:1])C(=O)[*:2]; azaGly = NNC(=O)O

Assays:
[1] = molecular target: Insulin receptor (Homo sapiens) (UniProt P06213); assay: Inhibition of human active insulin receptor tyrosine kinase domain (amino acids 1005 to 1310) assessed as reduction in autophosphorylation at 400 uM using 1000 uM ATP and insulin by BCIP/NBT staining based colorimetry and immunoblotting
[2] = Retention time of the compound using 2 to 90% MeCN in H2O with 0.1% FA over 15 mins by RP-LC method; type: physicochemical; conditions: 0.25 h
[3] = Retention time of the compound using 2 to 90% MeOH in H2O with 0.1% FA over 15 mins by RP-LC method; type: physicochemical; conditions: 0.25 h
Procedure, shortened: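 Reversed-phase LC with UV detection at 214 nm; gradient of 2–90% MeOH in H2O containing 0.1% formic acid over 15 min; retention time in minutes.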

[4] = molecular target: Insulin receptor (Homo sapiens) (UniProt P06213); assay: Inhibition of human active insulin receptor tyrosine kinase domain (amino acids 1005 to 1310) assessed as residual autophosphorylation level at 400 uM using 1000 uM ATP and insulin by BCIP/NBT staining based colorimetry and immunoblotting
Procedure, shortened: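 Recombinant IRTK domain (residues 1005–1310), 200 ng/mL, incubated with 1000 µM ATP and peptide ligand in reaction buffer for 20 min at 37 °C, then quenched. Samples were resolved by denaturing 10% Bis-Tris PAGE and transferred to PVDF, which was blocked overnight in 2% BSA/TBST. Blots were probed with anti-phospho-IR/IGF1R (Tyr1158/1162/1163) and an AP-conjugated goat anti-rabbit IgG, and developed colorimetrically with BCIP/NBT.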

[5] = molecular target: Insulin receptor (Homo sapiens) (UniProt P06213); assay: Stimulation of human active insulin receptor tyrosine kinase domain (amino acids 1005 to 1310) assessed as increase in autophosphorylation at 400 uM using 1000 uM ATP and insulin by BCIP/NBT staining based colorimetry and immunoblotting
[6] = molecular target: Insulin receptor (Homo sapiens) (UniProt P06213); assay: Inhibition of IRTK (unknown origin) assessed as reduction in enzyme phosphorylation at 4 mM
[7] = molecular target: Insulin receptor (Rattus norvegicus) (UniProt P15127); assay: Inhibition of rat liver IRTK assessed as reduction in enzyme phosphorylation at 4 mM
Insulin receptor (Rattus norvegicus), sequence (P15127 27-759 limits assumed): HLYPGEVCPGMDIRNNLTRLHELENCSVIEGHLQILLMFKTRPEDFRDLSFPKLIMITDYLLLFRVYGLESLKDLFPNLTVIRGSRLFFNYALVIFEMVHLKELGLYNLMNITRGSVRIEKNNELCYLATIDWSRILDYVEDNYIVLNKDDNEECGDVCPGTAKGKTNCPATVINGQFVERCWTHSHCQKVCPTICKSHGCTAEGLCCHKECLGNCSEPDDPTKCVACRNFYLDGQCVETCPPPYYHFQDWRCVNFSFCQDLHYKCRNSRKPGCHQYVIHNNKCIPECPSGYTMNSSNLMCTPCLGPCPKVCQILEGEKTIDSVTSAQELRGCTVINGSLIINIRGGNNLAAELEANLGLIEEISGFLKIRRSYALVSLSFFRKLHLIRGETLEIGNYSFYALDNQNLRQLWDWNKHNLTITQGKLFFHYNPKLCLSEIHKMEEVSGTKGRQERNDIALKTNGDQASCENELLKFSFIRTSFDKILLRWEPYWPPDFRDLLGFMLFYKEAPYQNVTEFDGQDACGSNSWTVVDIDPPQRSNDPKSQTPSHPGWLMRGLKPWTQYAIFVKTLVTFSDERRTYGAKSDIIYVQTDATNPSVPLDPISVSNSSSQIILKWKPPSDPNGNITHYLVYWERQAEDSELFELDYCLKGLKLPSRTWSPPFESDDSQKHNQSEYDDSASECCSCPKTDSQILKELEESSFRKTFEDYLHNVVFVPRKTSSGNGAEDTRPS
Insulin receptor (Rattus norvegicus), sequence (P15127 764-1383 limits assumed): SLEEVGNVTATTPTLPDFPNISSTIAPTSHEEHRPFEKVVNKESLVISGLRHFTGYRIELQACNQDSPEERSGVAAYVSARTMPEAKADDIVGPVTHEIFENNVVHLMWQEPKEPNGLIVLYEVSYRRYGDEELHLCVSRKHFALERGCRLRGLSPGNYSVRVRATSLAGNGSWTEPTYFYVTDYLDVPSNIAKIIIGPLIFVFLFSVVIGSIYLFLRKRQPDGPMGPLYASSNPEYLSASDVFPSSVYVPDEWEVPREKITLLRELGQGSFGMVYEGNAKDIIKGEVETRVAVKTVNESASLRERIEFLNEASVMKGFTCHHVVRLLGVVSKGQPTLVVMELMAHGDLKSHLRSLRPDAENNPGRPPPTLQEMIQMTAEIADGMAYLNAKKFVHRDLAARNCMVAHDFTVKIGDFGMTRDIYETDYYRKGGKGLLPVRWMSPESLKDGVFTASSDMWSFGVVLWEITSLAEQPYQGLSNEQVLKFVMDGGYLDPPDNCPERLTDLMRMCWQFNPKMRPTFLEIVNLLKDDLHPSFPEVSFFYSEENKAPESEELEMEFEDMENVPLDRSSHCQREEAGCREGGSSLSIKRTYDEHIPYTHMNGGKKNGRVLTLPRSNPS

Insulin receptor (Homo sapiens), sequence (P06213 28-758 limits assumed): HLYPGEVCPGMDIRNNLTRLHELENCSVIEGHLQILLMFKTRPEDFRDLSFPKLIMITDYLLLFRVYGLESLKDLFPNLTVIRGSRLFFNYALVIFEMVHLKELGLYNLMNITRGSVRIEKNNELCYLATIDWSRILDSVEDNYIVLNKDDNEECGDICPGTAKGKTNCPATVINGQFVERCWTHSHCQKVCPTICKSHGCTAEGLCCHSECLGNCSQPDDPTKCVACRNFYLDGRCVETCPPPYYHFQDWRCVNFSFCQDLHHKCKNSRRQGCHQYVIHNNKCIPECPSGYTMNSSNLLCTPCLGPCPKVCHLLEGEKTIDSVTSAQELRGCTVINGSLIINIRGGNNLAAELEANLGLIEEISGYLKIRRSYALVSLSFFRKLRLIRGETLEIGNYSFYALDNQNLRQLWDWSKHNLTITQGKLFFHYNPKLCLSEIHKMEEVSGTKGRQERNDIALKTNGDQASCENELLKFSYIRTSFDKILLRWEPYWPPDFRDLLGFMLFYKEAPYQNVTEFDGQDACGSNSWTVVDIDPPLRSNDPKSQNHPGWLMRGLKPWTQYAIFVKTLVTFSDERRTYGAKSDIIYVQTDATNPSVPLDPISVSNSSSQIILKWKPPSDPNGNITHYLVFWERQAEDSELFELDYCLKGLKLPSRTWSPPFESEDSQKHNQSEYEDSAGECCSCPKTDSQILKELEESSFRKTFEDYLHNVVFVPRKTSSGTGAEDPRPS
Insulin receptor (Homo sapiens), sequence (P06213 763-1382 limits assumed): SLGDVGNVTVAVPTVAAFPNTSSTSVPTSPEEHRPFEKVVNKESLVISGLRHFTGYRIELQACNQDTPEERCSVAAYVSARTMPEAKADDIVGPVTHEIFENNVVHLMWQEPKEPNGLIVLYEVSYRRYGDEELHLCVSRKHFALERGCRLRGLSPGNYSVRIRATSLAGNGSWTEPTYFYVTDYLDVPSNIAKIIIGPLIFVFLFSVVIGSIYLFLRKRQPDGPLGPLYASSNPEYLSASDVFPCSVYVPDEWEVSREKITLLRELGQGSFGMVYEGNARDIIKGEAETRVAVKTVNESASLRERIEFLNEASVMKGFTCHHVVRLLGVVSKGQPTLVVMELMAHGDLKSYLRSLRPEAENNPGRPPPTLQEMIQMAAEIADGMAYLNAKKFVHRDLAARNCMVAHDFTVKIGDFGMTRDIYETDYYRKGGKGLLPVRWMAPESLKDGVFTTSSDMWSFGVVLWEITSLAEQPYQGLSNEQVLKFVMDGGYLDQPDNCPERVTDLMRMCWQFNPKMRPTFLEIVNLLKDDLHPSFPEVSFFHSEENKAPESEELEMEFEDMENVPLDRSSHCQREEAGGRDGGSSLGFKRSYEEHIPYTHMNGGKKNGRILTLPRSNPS

| Compound | inhibition [1] | Retention_time [2] | Retention_time [3] | Activity [4] | Activity [5] | inhibition [6] | inhibition [7] |
| --- | --- | --- | --- | --- | --- | --- | --- |
| CC(C)(C)c1cc(C=C(C#N)C#N)cc(Br)c1O | 80% |  |  |  |  |  |  |
| CC[C@H](C)[C@H](NC(=O)[C@H](CC(=O)O)NC(C)=O)C(=O)N[C@@H](Cc1ccc(O)cc1)C(=O)NN(CCC(=O)O)C(=O)N[C@H](C(N)=O)[C@@H](C)O (Ac-DIY[X2]T-NH2) |  | 6.41 min | 9.61 min | 110% | 10% |  |  |
| CC[C@H](C)[C@H](NC(=O)[C@H](CC(=O)O)NC(C)=O)C(=O)NN(Cc1ccc(O)c(O)c1)C(=O)N[C@@H](CCC(=O)O)C(=O)N[C@H](C(N)=O)[C@@H](C)O (Ac-DI[X1]ET-NH2) |  | 6.33 min | 8.9 min | 128% | 30% |  |  |
| CC[C@H](C)[C@H](NC(=O)[C@H](CC(=O)O)NC(C)=O)C(=O)NN(Cc1ccccc1)C(=O)N[C@@H](CCC(=O)O)C(=O)N[C@H](C(N)=O)[C@@H](C)O (Ac-DI[azaPhe]ET-NH2) |  | 7.76 min | 11.76 min | 67% |  |  |  |
| CC[C@H](C)[C@H](NC(=O)[C@H](CC(=O)O)NC(C)=O)C(=O)NN(Cc1ccc(O)cc1)C(=O)N[C@@H](CCC(=O)O)C(=O)N[C@H](C(N)=O)[C@@H](C)O (Ac-DI[azaTyr]ET-NH2) | 50% | 6.68 min | 9.95 min | 40% |  |  |  |
| CC(=O)N[C@@H](CC(=O)O)C(=O)NN(C)C(=O)N[C@@H](Cc1ccc(O)cc1)C(=O)N[C@@H](CCC(=O)O)C(=O)N[C@H](C(N)=O)[C@@H](C)O (Ac-D[AzaAla]YET-NH2) |  | 5.26 min | 7.42 min | 74% |  |  |  |
| CC[C@H](C)N(NC(=O)[C@H](CC(=O)O)NC(C)=O)C(=O)N[C@@H](Cc1ccc(O)cc1)C(=O)N[C@@H](CCC(=O)O)C(=O)N[C@H](C(N)=O)[C@@H](C)O (Ac-D[X3]YET-NH2) |  | 5.13 min | 6.97 min | 73% |  |  |  |
| CC(=O)N[C@@H](CC(=O)O)C(=O)NNC(=O)N[C@@H](Cc1ccc(O)cc1)C(=O)N[C@@H](CCC(=O)O)C(=O)N[C@H](C(N)=O)[C@@H](C)O (Ac-D[azaGly]YET-NH2) |  | 5.04 min | 6.99 min | 61% |  |  |  |
| Ac-DIFET-NH2 |  |  |  | 84% |  | 20% |  |
| Ac-DIYET-NH2 | < 10% |  |  | 82% |  |  | 80% |
